Measured values from article PMC10764114 (ACS Omega, 2023).
Like-named read-outs stand apart in the source and are kept apart here.

Experiments:
[1] = test system: human embryonic kidney HEK293 cell line; experiment: MTT assay, cytotoxicity against normal HEK293 cells; assay type: cell-based; settings: for cytotoxicity in noncancerous cells (HEK293): compared with malignant glioma U87 cells, 10-150 μM
Summary of the method: (§1)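 Cells grown in DMEM (4.5 g/L glucose, 10% FBS, 1% penicillin/streptomycin) at 37 °C, 5% CO₂. Seeded at 1 × 10³ cells/well and left 24 h to adhere. Test compound added at 10, 40, 80, 100 or 150 μM for 48 h (text also states MTT added 24 h post-dosing). MTT in PBS added for 3 h, formazan dissolved in DMSO for 30 min, OD read at 550 nm, % viability calculated from absorbance.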

[2] = test system: U87-malignant glioma (ATCC-HTB-14); experiment: MTT assay, cytotoxicity against U87-malignant glioma cells; assay type: cell-based, human; settings: for IC50: read-out: IC50 (μM ± SEM U87); for viability at 10 µM / viability at 40 µM / viability at 80 µM / viability at 100 µM / viability at 150 µM: read-out: % cell viability U87
Summary of the method: as §1

[3] = MTT assay, cytotoxicity against normal HEK293 cells; assay type: cell-based, human; settings: human, HEK293 cells
Summary of the method: as §1

[4] = MTT assay, U87 malignant glioma cells, ± SEM

Row | Molecule | % cell viability HEK293 ([1]; concentration 10 (μM)) [%] | % cell viability HEK293 ([1]; concentration 40 (μM)) [%] | % cell viability HEK293 ([1]; concentration 80 (μM)) [%] | % cell viability HEK293 ([1]; concentration 100 (μM)) [%] | % cell viability HEK293 ([1]; concentration 150 (μM)) [%] | % cell viability U87 ([2]; concentration 10 (μM)) [%] | % cell viability U87 ([2]; concentration 40 (μM)) [%] | % cell viability U87 ([2]; concentration 80 (μM)) [%] | % cell viability U87 ([2]; concentration 100 (μM)) [%] | % cell viability U87 ([2]; concentration 150 (μM)) [%] | IC50 [2, 4] [µM] | viability at 48 h, 10 μM [3] [%] | viability at 48 h, 40 μM [3] [%] | viability at 48 h, 80 μM [3] [%] | viability at 48 h, 100 μM [3] [%] | viability at 48 h, 150 μM [3] [%] | cytotoxicity in noncancerous cells (HEK293) [1] | viability at 10 µM ([2]; Homo sapiens, Glioma cell) [%] | viability at 40 µM ([2]; Homo sapiens, Glioma cell) [%] | viability at 80 µM ([2]; Homo sapiens, Glioma cell) [%] | further results
1 | 2-(4-Isobutyl phenyl)-N′-(4-(2-(2-(4-isopropylbenzylidene)hydrazinyl)-2-oxoethoxy)benzylidene)propanehydrazide [5s] | 58.72 | 58.38 | 51.45 | 49.00 | 39.29 | 145.03 | 93.13 | 92.16 | 78.36 | 69.18 | 43.73 ± 0.11 | – | – | – | – | – | – | – | – | – | –
2 | 2-(4-Isobutyl phenyl)-N′-(4-(2-oxo-2-(2-(−3,4,5-trimethoxybenzylidene)hydrazinyl)ethoxy)benzylidene)propanehydrazide [5g] | 86.66 | 75.46 | 62.21 | 62.12 | 56.11 | 56.40 | 47.40 | 39.45 | 33.32 | 30.90 | 39.94 ± 0.16 | – | – | – | – | – | – | – | – | – | –
3 | CC(C)Cc1ccc(C(C)C(=O)NN=Cc2ccc(OCC(=O)NN=Cc3ccc(O)cc3O)cc2)cc1 (stereo not shown) [5e, N′-(4-(2-(2-(2,4-Dihydroxybenzylidene)hydrazinyl)-2-oxoethoxy)benzylidene)-2-(4-isobutylphenyl)propanehydrazide] | – | – | – | – | – | – | – | – | – | – | – | 69.4 | 69.1 | 67.9 | 62.1 | 50.8 | lower cytotoxicity | 43.4 | 41 | 39.9 | viability at 100 µM ([2]; Homo sapiens, Glioma cell): 28.5%; viability at 150 µM ([2]; Homo sapiens, Glioma cell): 27.5%; IC50 ([2]; Homo sapiens, Glioma cell): 5.75 ± 0.43 µM
4 | COc1ccc(C=NNC(=O)COc2ccc(C=NNC(=O)C(C)c3ccc(CC(C)C)cc3)cc2)c(OC)c1 (stereo not shown) [5f, N′-(4-(2-(2-(2,4-Dimethoxybenzylidene)hydrazinyl)-2-oxoethoxy)benzylidene)-2-(4-isobutylphenyl)propanehydrazide] | – | – | – | – | – | – | – | – | – | – | – | 103 | 79.2 | 71.9 | 69.9 | 63.5 | lower cytotoxicity | 54.1 | 44.2 | 38.7 | viability at 100 µM ([2]; Homo sapiens, Glioma cell): 29%; viability at 150 µM ([2]; Homo sapiens, Glioma cell): 21.6%; IC50 ([2]; Homo sapiens, Glioma cell): 24.2 ± 0.46 µM
